From article PMC5839499 (Biomolecules & Therapeutics, 2018) come the findings set out here.

Series [1] in a line: Cytotoxicity assay. The settings on record: human, HepG2 cells. Format: cell-based. The gist of the method: (§1)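 MTT assay. Cells were seeded at 2–3×10⁴ cells/well and cultured 24 h. Test compound was added at a final 0.1–100 μM for 48 h. MTT (5 mg in PBS, pH 7.2) was added for 4 h at 37°C, then DMSO. Absorbance was read at 540 nm; % viability = treated/untreated absorbance ×100; n=3.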

In series [2] the test system is HIT-T15, GLUTag, and HepG2. Kind of series: Cytotoxicity assay. The settings on record: MTT, 48 h. Format: cell-based. The gist of the method: as §1
Series [3] is described as follows: Cytotoxicity assay. Format: cell-based. The settings on record: mouse, GLUTag L cells. The procedure, abridged:
as §1

For another series, the target named is T1, human GPR119 (Homo sapiens, UniProt Q8TDV5).
T1 sequence (Q8TDV5 1-335): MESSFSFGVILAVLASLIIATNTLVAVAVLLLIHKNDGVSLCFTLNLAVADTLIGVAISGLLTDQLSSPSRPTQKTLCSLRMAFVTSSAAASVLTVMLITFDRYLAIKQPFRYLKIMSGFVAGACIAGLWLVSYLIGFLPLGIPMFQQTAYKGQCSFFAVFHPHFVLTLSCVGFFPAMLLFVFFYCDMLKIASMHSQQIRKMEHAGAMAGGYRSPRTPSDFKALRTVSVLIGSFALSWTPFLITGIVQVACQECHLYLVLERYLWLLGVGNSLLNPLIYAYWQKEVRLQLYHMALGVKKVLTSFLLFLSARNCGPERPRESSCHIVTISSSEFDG
As to the kind of experiment: cAMP accumulation assay. Format: cell-based. The gist of the method: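 CHO-K1 cells carry doxycycline-inducible human GPR119 and a CRE-driven beta-lactamase reporter. Cells were seeded at 10⁴ cells/well, induced with doxycycline 1 ug/mL, and treated 5 h with test compound at varying concentrations (DMSO stocks diluted in medium). cAMP was read by ratiometric FRET beta-lactamase substrate, in triplicate per concentration, from ≥3 independent experiments.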

The test system of the next series is DIO mice. As to the kind of experiment: Oral glucose tolerance test, repeat administration for 4 weeks in DIO mice. Format: in vivo. The procedure, abridged: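 17-week-old male DIO mice were dosed orally once daily for 4 weeks with vehicle (0.5% methyl cellulose), test compound, MBX2982 10 mg/kg, linagliptin 1 mg/kg, or combinations. OGTT was run on days 1 and 29 in overnight-fasted mice: dose, then an oral 2 g/kg glucose bolus 30 min later. Tail-vein glucose was read by glucometer at 0–120 min, and AUC0–2h was calculated.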

For series [4], the system named is normal C57BL/6J mice. As to the kind of experiment: Oral glucose tolerance test, single administration in normal mice. Format: in vivo.
Series [5] has as its system normal C57BL/6J mice. Kind of series: Blood active GLP-1 levels after single oral administration in normal mice. Format: in vivo. The settings on record: 10 mg/kg oral, 30 minutes after administration, overnight-fasted mice. The procedure, abridged:
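Overnight-fasted male C57BL/6J mice (n=6) got a single oral dose of test compound, alone or with linagliptin (1 mg/kg). The control got 0.5% methyl cellulose vehicle. Blood was drawn 30 min after dosing, and active GLP-1 was measured against the vehicle group.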

A short description of series [6]: Pharmacokinetics of YH18968 in normal mice. Format: in vivo, C57BL/6J mice. The settings on record: male, C57BL/6J, mouse, plasma. The gist of the method:
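Overnight-fasted 8-week-old male C57BL/6J mice, with free access to water, received 1 mg/kg iv via tail vein or oral doses of 1, 10 and 100 mg/kg as a suspension in 0.5% methyl cellulose; n=2 per time point. Plasma underwent protein precipitation and LC-MS/MS quantification. Parameters, including F, came from non-compartmental analysis.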

In a further series the test system is GLUTag cells. Kind of series: GLP-1 release assay. Format: cell-based, murine. The procedure, abridged: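 GLUTag cells (DMEM, 10% FBS) were seeded at 10⁵ cells/well and grown 48 h. They were washed twice with serum-free DMEM, then exposed to 0.1 uM test compound in serum-free DMEM at 37°C for 120 min. Supernatant was clarified by 5-min centrifugation, and GLP-1 was measured by ELISA in triplicate.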

A short description of series [7]: Aqueous solubility in the buffer. Format: physicochemical.
For a further series, the system named is HIT-T15 cells. As to the kind of experiment: Insulin release assay. Format: cell-based, hamster. The procedure, abridged: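 HIT-T15 cells were seeded at 2×10⁵ cells/well and grown 48 h. They were washed in Krebs-Ringer bicarbonate buffer (pH 7.4, 0.2% BSA) and preincubated 60 min at 37°C with 5 mM glucose. Stimulation was with 0.1 uM test compound at 15 mM glucose, 60 min, 37°C; GSIS used 100 nM at 0, 3 and 15 mM glucose, 1 h. Supernatant insulin was measured by ELISA in triplicate.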

Molecules are shown by their SMILES. “Also recorded” adds a separate entry of the source.

Turning to `CCc1cnc(N2CCC(c3nc(COc4ccc(-n5cnnn5)cc4)cs3)CC2)nc1` [MBX2982, reference compound], the CC50 – broadly, the concentration at which the toxic effect on the cells reaches its halfway point – at 48 h was determined as 15.9 µM in “Cytotoxicity assay [1]” and 12.2 µM in “Cytotoxicity assay [3]”. Further, the “concentration up to which cytotoxicity was not observed” value in [2] turned out to be 1 µM. Further, at human GPR119, the half-maximal effective concentration (EC50) (usually the concentration needed to bring the measured effect to its halfway point) came out at 11.2 nM.

For the compound `CC(C)c1nc(N2CCN(c3ncc(-c4ccc(-n5cnn([C@H]6CCOC6)c5=O)c(F)c4)cc3C#N)CC2)no1` [YH18968, (S)-5-(3-fluoro-4-(5-oxo-1-(tetrahydrofuran-3-yl)-1,5-dihydro-4H-1,2,4-triazol-4-yl)phenyl)-2-(4-(5-isopropyl-1,2,4-oxadiazol-3-yl)piperazin-1-yl)nicotinonitrile], in the series with DIO mice (1 mg/kg oral once daily, day 1, DIO mice), the “AUC for blood glucose in OGTT versus vehicle control, day 1” value is reported as “significantly lowered; also recorded: significant decrease”. The “glucose lowering effect compared with 10 mg/kg of MBX2982, day 1” value with DIO mice (1 mg/kg oral, day 1, DIO mice) is listed as “more potent glucose lowering effect”. The “AUC for blood glucose in OGTT versus vehicle control” value in the series with normal C57BL/6J mice [4] (single oral 0.1, 1, and 10 mg/kg, dose-dependent) is recorded as “significantly lowered”. Moreover, the “glucose lowering effect compared with 30 mg/kg of MBX2982” value in the series on normal C57BL/6J mice [4] (single oral 1 and 10 mg/kg) was “more potent glucose lowering effects”. For the same compound, the “concentration up to which cytotoxicity was not observed” value in series [2] was determined as 5 µM. Further, the “increase of active GLP-1 levels compared to the vehicle control” value in the series on normal C57BL/6J mice [5] is on record as 2.7 fold. In series [6] (iv, 1 mg/kg), the AUC(0-inf) (commonly the area under the concentration-time curve extrapolated to infinity) was 1620 ng·h/mL; the area under the curve AUC(0-t) – broadly, exposure summed from dosing to a finite time, without extrapolation to infinity – was 1380 ng·h/mL; the MRT – broadly, the average time that molecules of a dose stay in the body – is 3.4 h; the Vd (as a rule, a proportionality between amount in the body and measured concentration, not a real space) amounted to 2.11 L/kg. The clearance (commonly a measure of how efficiently the substance is removed, as volume per time) in series [6] (iv, 1 mg/kg) is 10.3 mL/min/kg. Also, in series [6] (po), the Tmax (as a rule, the time at which the peak concentration occurs) was determined as 30 min and the bioavailability (usually dose-corrected exposure relative to a reference, in per cent) is 4.8 to 40%. Besides, in [6] (po, 1 mg/kg), the area under the curve AUC(0-inf) came out at 720 ng·h/mL, the area under the curve AUC(0-t) worked out at 550 ng·h/mL, the peak level (Cmax) was 169 ng/mL and the time to peak (Tmax) amounted to 30 min. Moreover, in [6] (po, 1 mg/kg), the bioavailability came out at 40% and the half-life (in general, the time needed for the level to fall by half in the phase considered) is 186 min. Also, in [6] (po, 10 mg/kg), the total exposure AUC(0-inf) was determined as 2960 ng·h/mL, the AUC(0-t) is 2470 ng·h/mL, the highest concentration (Cmax) (usually the maximum level reached in the sampled fluid or tissue) came out at 760 ng/mL and the time of peak concentration (Tmax) stood at 30 min. In series [6] (po, 10 mg/kg), this compound had a bioavailability of 18% and a half-life of 156 min. Moreover, in [6] (po, 100 mg/kg), the AUC(0-inf) stood at 15800 ng·h/mL, the area under the curve AUC(0-t) is 6540 ng·h/mL, the concentration peaked (Cmax) at 1470 ng/mL and the Tmax was determined as 30 min. Also, in series [6] (po, 100 mg/kg), the bioavailability was found to be 4.8% and the half-life was 552 min. The compound also showed a GLP-1 secretion in the series on GLUTag cells (GLUTag cell, 0.1 uM, 120 min) of 2.3 fold. Besides, the half-maximal effective concentration (EC50) in the series on GLUTag cells (Mus musculus, GLUTag, read-out: EC50, GLP-1 secretion) worked out at 0.1 nM. The aqueous solubility entry in series [7] was “poor”. At human GPR119, this compound showed an EC50 of 2.8 nM. For the same compound, the “potency on human GPR119 relative to MBX2982” value at human GPR119 (more potent than MBX2982 (EC50 11.2 nM, same assay)) is listed as “approximately 4 fold”. For the same compound, the “potency of human GPR119 activation relative to MBX2982” value on human GPR119 (more potent than the reported effect of MBX2982 (EC50 8.33 nM, HEK293)) is listed as “approximately 3 fold”. In addition, in the series on HIT-T15 cells (100 nM, 3 and 15 mM glucose, 1 h), the “glucose-stimulated insulin secretion (GSIS)” value is listed as “enhanced in a glucose-dependent manner”. In addition, the “insulin release without glucose” value in the series with HIT-T15 cells (100 nM, cells incubated without glucose, 1 h) is reported as “no effect”. The compound further came in with an insulin secretion in the series with HIT-T15 cells (HIT-T15 cell, 0.1 uM, 15 mM glucose, 60 min) of 1.9 fold.

For `CC#CCn1c(N2CCC[C@@H](N)C2)nc2c1c(=O)n(Cc1nc(C)c3ccccc3n1)c(=O)n2C` [linagliptin, reference compound], the “AUC blood glucose level in OGTT” value in the series on DIO mice (1 mg/kg of linagliptin, DIO mice) is given as “near normal range”.
